Screening data from PubChem BioAssay.
PDI turbidity – inhibitors of human PDI, primary screen, biochemical, turbidity, single point, plate reader; 350,000 compounds, 0.052% hits; PDI insulin aggregation turbidity, A650, 90 min; AID 588391, 2011; inhibition, % at 10 µM;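 active = mean inhibition across replicates of 30% or more, whatever share of single replicates reach that level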
Target sequence (P07237 whole entry, looked up): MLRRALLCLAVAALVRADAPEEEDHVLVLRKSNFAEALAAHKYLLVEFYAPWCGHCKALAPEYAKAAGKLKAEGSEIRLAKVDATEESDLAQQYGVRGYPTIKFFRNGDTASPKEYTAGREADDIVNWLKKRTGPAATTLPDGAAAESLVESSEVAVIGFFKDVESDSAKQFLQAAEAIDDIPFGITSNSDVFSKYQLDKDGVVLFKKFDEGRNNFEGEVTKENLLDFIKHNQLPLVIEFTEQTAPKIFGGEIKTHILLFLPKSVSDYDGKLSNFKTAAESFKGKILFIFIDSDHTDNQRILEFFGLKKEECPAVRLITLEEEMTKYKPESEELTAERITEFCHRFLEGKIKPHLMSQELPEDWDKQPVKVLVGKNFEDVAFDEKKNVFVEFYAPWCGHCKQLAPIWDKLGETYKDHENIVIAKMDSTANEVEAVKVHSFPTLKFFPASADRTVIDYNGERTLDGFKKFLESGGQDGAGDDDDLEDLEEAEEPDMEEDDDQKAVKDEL
MLL AF4-AF9 inh – inhibitors of AF4 peptide binding to AF9, primary screen, biochemical, AlphaScreen, biotin-AF4 peptide, FLAG-AF9, single point; inhibition, % at 10 µM; AID 651704, 2012; 350,000 compounds, 0.47% hits;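 active = every replicate reaching a set inhibition limit, whatever the replicate mean, cut at about 25% in these data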;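 note: 0% = plate neutral control median and 100% = total signal loss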
SIRT5 inh – SIRT5 desuccinylase inhibitors, primary screen, biochemical, fluorescence imaging, single point, set 5; 330,000 compounds, 1.1% hits; AID 652115, 2013; inhibition, % at 15 µM; NAD-dependent protein deacylase sirtuin-5, mitochondrial (Homo sapiens), Q9NXA8; Purified SirT5, succinyl-peptide AMC, trypsin-coupled fluorescence; in the data active = inhibition above about 15%
ERp5 block – inhibitors of ERp5-driven insulin aggregation, primary screen, biochemical, turbidity, absorbance 650 nm, single point. 350,000 compounds, 0.05% hits. 90 min. Protein disulfide-isomerase A6 (Homo sapiens), Q15084. AID 651711, 2012. inhibition, % at 9.99 µM;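 active = mean replicate inhibition above about 25%, with every replicate also reaching it, limit read from the data, passing the limit was not always enough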
FN deposition inh – inhibitors of fibronectin matrix deposition, primary screen, AH1F cells, Alexa488-fibronectin fluorescence, plate reader; AH1F fibroblasts, overnight; inhibition, % at 12.6 µM; 350,000 compounds, 0.086% hits; AID 743247, 2014;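 active = mean inhibition across replicates of 30% or more, regardless of how many single replicates reach that level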;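 note: positive control wells lacked labelled fibronectin entirely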
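Test system: AH1F fibroblast monolayer depositing Alexa488-labelled fibronectin into matrix. Input: 10000 cells per well. Technique: fluorescence, ex 485 nm, em 525 nm. Buffer or medium: DMEM plus 2% serum, read in PBS. Timing: 1 h cell adhesion before compound, then overnight fibronectin incubation. Compound: single dose, pinned. Read-out basis: inhibition from reduced deposited-fibronectin fluorescence.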
Numbers without * were called inactive. This is a sample that favours compounds with a hit; in the whole collection about 1.3% have one here.

How did N/C(=N\C(=S)Nc1ccccc1)c1ccccc1 do in these assays?
PDI turbidity: 2.1; MLL AF4-AF9 inh: 43.3*; SIRT5 inh: -13.8; ERp5 block: -0.2; FN deposition inh: -1.0

What do the screens show for `O=C(COc1ccc(Cl)cc1)NN=C1CCCCCCC1`?
PDI turbidity: -7.7; MLL AF4-AF9 inh: -2.4; SIRT5 inh: -0.7; ERp5 block: 8.4

Results for Cc1ccccc1N1CC(C(=O)O)CC1=O (stereo unspecified) ?
PDI turbidity: 3.2; MLL AF4-AF9 inh: -0.6; SIRT5 inh: 28.7*; ERp5 block: 1.5; FN deposition inh: 2.0

What do the screens show for `CC(C)CN(C[C@H]1N[C@H](CO)[C@@H]1c1ccccc1)C(=O)C1CCCCC1`?
MLL AF4-AF9 inh: -2.5; SIRT5 inh: 21.5*; ERp5 block: 2.2; FN deposition inh: -3.8

What do the screens show for `COc1cccc(S(=O)(=O)N(C)C[C@@H]2Oc3cc(C4=CCCCC4)ccc3S(=O)(=O)N([C@H](C)CO)C[C@@H]2C)c1`?
MLL AF4-AF9 inh: 1.2; SIRT5 inh: 26.4*; ERp5 block: 1.2

Results for CC(C)CN(CC(C)C)S(=O)(=O)N1CCC(C(=O)NCc2ccc(F)cc2)CC1 ?
PDI turbidity: -0.3

What do the screens show for `Cc1ccc(NC(=O)c2ccc(-n3cccn3)c([N+](=O)[O-])c2)cc1C`?
PDI turbidity: -5.1; FN deposition inh: -45.4

Results for CC(=O)Oc1ccc(C(=O)Nc2ccccc2NC(=O)c2ccc(OC(C)=O)cc2)cc1 ?
PDI turbidity: -8.1; MLL AF4-AF9 inh: 3.0; SIRT5 inh: -2.8; ERp5 block: -0.3; FN deposition inh: -2.9

How did COc1ccc(S(=O)(=O)Nc2ccc3c(c2)C(=O)N([C@H](C)CO)C[C@H](C)[C@@H](CN(C)S(=O)(=O)c2ccc(C)cc2)OCCCC[C@@H](C)O3)cc1 do in these assays?
MLL AF4-AF9 inh: -0.8; SIRT5 inh: 13.1; ERp5 block: 6.7; FN deposition inh: 2.7

How did CN[C@H]1C[C@H]2c3[nH]c4ccc(-c5cccc(C)c5)cc4c3CCN2C[C@H]1[C@H](C)O do in these assays?
PDI turbidity: 6.6; MLL AF4-AF9 inh: 39.6*; SIRT5 inh: -3.0; ERp5 block: 8.4; FN deposition inh: -3.9

Results for CCCCc1ccc(NC(=O)Nc2c(C)n(C)n(-c3ccccc3)c2=O)cc1 ?
PDI turbidity: 0.3; MLL AF4-AF9 inh: 0.1; SIRT5 inh: 3.9; ERp5 block: -1.0

What do the screens show for `Nc1ccc2c(c1)C(=O)c1cc(N)c(Cl)cc1-2`?
PDI turbidity: -9.2; MLL AF4-AF9 inh: 9.9; ERp5 block: 0.8; FN deposition inh: -6.4

What do the screens show for `COc1ccc(S(=O)(=O)N(C)C[C@H]2OCCCC[C@@H](C)Oc3ccc(NS(=O)(=O)c4ccc(F)cc4)cc3C(=O)N([C@H](C)CO)C[C@H]2C)cc1`?
MLL AF4-AF9 inh: 2.1; SIRT5 inh: 20.0*; ERp5 block: 0.3; FN deposition inh: 13.4

What do the screens show for `O=C(C[C@@H]1CC[C@@H]2[C@H](COC[C@@H](O)CN2C(=O)Nc2ccccc2)O1)NCCCN1CCOCC1`?
MLL AF4-AF9 inh: -1.5; SIRT5 inh: 6.8; ERp5 block: 3.3; FN deposition inh: 0.6

Results for CC(/C=C/c1ccc(Cl)o1)=C\C(=O)O ?
PDI turbidity: 2.2

Results for Cc1ccccc1CNC(=O)c1ccccc1NS(C)(=O)=O ?
PDI turbidity: -5.5; MLL AF4-AF9 inh: -2.3; SIRT5 inh: 27.0*; ERp5 block: -2.4; FN deposition inh: 6.0

How did C[C@@H]1CN([C@H](C)CO)C(=O)c2cccc(NC(=O)Nc3ccc(C(F)(F)F)cc3)c2O[C@@H]1CN(C)C(=O)NC1CCCCC1 do in these assays?
MLL AF4-AF9 inh: -1.7; SIRT5 inh: 5.5; ERp5 block: -8.8

How did Cc1ccc(-c2ccc([C@@H]3[C@H]4CN(S(=O)(=O)c5cccc(C)c5)CCCCN4[C@H]3CO)cc2)cc1 do in these assays?
MLL AF4-AF9 inh: -9.0; SIRT5 inh: 18.1*; ERp5 block: -4.5

Results for O=C(CSc1ccc(-c2ccccc2)nn1)N1CCN(c2ccccc2)CC1 ?
PDI turbidity: -2.3; MLL AF4-AF9 inh: 5.3; SIRT5 inh: 18.1*; ERp5 block: -0.7; FN deposition inh: 0.2

Results for CCOC(=O)c1ccc2ncc(C(=O)OCC)c(Nc3ccc(N4CCOCC4)cc3)c2c1 ?
PDI turbidity: -5.3; MLL AF4-AF9 inh: 25.6*; SIRT5 inh: 2.3; ERp5 block: 3.8; FN deposition inh: 5.4

How did C[C@]12c3[nH]c4ccc(Cl)cc4c3CCN1C(=O)[C@@H](CC(=O)NCc1ccco1)C[C@@H]2C(=O)N1CCCCC1 do in these assays?
PDI turbidity: 0.6; MLL AF4-AF9 inh: 6.3; SIRT5 inh: -5.2; ERp5 block: -2.9; FN deposition inh: 34.0*

What do the screens show for `C[C@H]1CN([C@@H](C)CO)C(=O)Cc2cc(NC(=O)CCN3CCOCC3)ccc2O[C@@H]1CN(C)CC1CCCCC1`?
MLL AF4-AF9 inh: -0.2; ERp5 block: 4.7

How did O=C(Nc1ccccc1C(=O)O)c1ccc2c(c1)C(=O)N(c1cccc([N+](=O)[O-])c1)C2=O do in these assays?
PDI turbidity: 5.2; MLL AF4-AF9 inh: -4.2; SIRT5 inh: 18.4*; ERp5 block: 2.0; FN deposition inh: -2.1

How did COc1ccc(-c2cnc3c(c2)C(=O)N([C@H](C)CO)C[C@@H](C)[C@H](CN(C)C(=O)NC2CCCC2)O3)cc1 do in these assays?
MLL AF4-AF9 inh: -1.3; SIRT5 inh: -1.7; ERp5 block: 0.1; FN deposition inh: -0.2

What do the screens show for `Cc1ccc(S(=O)(=O)N2[C@@H](c3ccc(C(C)(C)C)cc3)C(C(=O)O)=CC[C@H]2c2ccc(Cl)c(Cl)c2)cc1`?
PDI turbidity: -7.2; MLL AF4-AF9 inh: -2.4; SIRT5 inh: 15.7*; ERp5 block: -2.7

Results for C[C@@H]1CCCCO[C@@H](CN(C)CC2CCCCC2)[C@H](C)CN([C@@H](C)CO)C(=O)c2cc(N(C)C)ccc2O1 ?
MLL AF4-AF9 inh: 36.8*; SIRT5 inh: 0.8; ERp5 block: -1.4

Results for Cn1cccc1Cc1nnc(SCC(=O)NC2CCCC2)n1-c1ccc(F)cc1 ?
MLL AF4-AF9 inh: 1.3; SIRT5 inh: -2.4; ERp5 block: 0.0; FN deposition inh: -22.0

What do the screens show for `COc1ccc(N2CC(NC(=O)N3CCc4ccccc43)CC2=O)cc1OC` (stereo unspecified)?
PDI turbidity: 3.7; MLL AF4-AF9 inh: -26.5; SIRT5 inh: 19.6*; ERp5 block: -7.5; FN deposition inh: 1.8

How did CCOC(=O)N1CCN(C(=O)CSCC(=O)Nc2nc(-c3ccc(-c4ccccc4)cc3)cs2)CC1 do in these assays?
MLL AF4-AF9 inh: -5.7; SIRT5 inh: -0.7; ERp5 block: 5.1; FN deposition inh: 2.4

Results for CC(C)CNC(=O)c1coc(=O)c(Br)c1 ?
PDI turbidity: 17.1; FN deposition inh: active

How did C[C@@H]1CCCCO[C@H](CN(C)S(=O)(=O)c2ccc(F)cc2)[C@H](C)CN([C@@H](C)CO)C(=O)c2cc(NS(=O)(=O)c3ccc(Cl)cc3)ccc2O1 do in these assays?
MLL AF4-AF9 inh: -0.1; SIRT5 inh: 12.9; ERp5 block: -1.9; FN deposition inh: -1.0
